Experimental data from ChEMBL document CHEMBL4622992, “New Polyaminoisoprenyl Antibiotics Enhancers against Two Multidrug-Resistant Gram-Negative Bacteria from Enterobacter and Salmonella Species” (J Med Chem, 2020).
In brackets after ≈: the same amount, converted by molar mass. Activity calls are given as the source filed them. The calls are words filed in the database; no cut-off is given here.

Assays:
Salmonella typhimurium [1] = assay: Potentiation of nalidixic acid-induced antibacterial activity against Salmonella enterica subsp. enterica serovar Typhimurium BN10055 assessed as ratio of the nalidixic acid alone MIC to […] in presence of MIC/4 level of compound incubated for 18 hrs; type: functional
Method in brief: (§1)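 Broth microdilution in MH broth, 10^5 CFU inoculum, two-fold antibiotic dilutions, with or without compound at MIC/4. MIC is the lowest concentration with no visible growth after 18 h at 37°C. Gain is antibiotic MIC alone divided by MIC with compound. MICs repeated in at least three independent experiments; up to 5% DMSO.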

Salmonella typhimurium [2] = assay: Potentiation of doxycycline-induced antibacterial activity against Salmonella enterica subsp. enterica serovar Typhimurium BN10055 assessed as ratio of the doxycycline alone MIC to doxycycline MIC in presence of MIC/4 level of compound incubated for 18 hrs; type: functional; method in brief: as §1
Klebsiella aerogenes [3] = assay: Potentiation of chloramphenicol-induced antibacterial activity against Enterobacter aerogenes Ea289 assessed as ratio of the chloramphenicol alone MIC to […] in presence of MIC/4 level of compound incubated for 18 hrs; type: functional; method in brief: as §1
Klebsiella aerogenes [4] = assay: Potentiation of doxycycline-induced antibacterial activity against Enterobacter aerogenes Ea289 assessed as ratio of the doxycycline alone MIC to doxycycline MIC in presence of MIC/4 level of compound incubated for 18 hrs; type: functional; method in brief: as §1
Salmonella typhimurium [5] = assay: Potentiation of erythromycin-induced antibacterial activity against Salmonella enterica subsp. enterica serovar Typhimurium BN10055 assessed as ratio of the erythromycin alone MIC to erythromycin MIC in presence of MIC/4 level of compound incubated for 18 hrs; type: functional; method in brief: as §1
Klebsiella aerogenes [6] = assay: Potentiation of erythromycin-induced antibacterial activity against Enterobacter aerogenes Ea289 assessed as ratio of the erythromycin alone MIC to erythromycin MIC in presence of MIC/4 level of compound incubated for 18 hrs
Klebsiella aerogenes [7] = assay: Antibacterial activity against Enterobacter aerogenes Ea289 containing deltaacrB mutant assessed as inhibition of bacterial growth incubated for 18 hrs; type: organism-based
Method in brief: (§2)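 Broth microdilution per CA-SFM in MH broth; inoculum 10⁵ CFU in 200 µL with two-fold serial dilutions; compounds dissolved in DMSO, up to 5% DMSO on bacteria. MIC = lowest concentration with no visible growth after 18 h at 37°C. Repeated at least three times independently.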

[8] = Toxicity in CHO cells assessed as reduction in cell viability incubated for 24 hrs by WST1 assay; type: cell-based; details: Chinese hamster (Cricetulus griseus)
Method in brief: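 CHO-K1 cells in McCoy's 5A with 10% FCS, exposed in triplicate to 30–1200 μM compound for 24 h at 37°C. After PBS washes, 30 min in medium with 10% WST-1; absorbance at 450 nm. IC50 is the concentration giving 50% loss of viable cells.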

Salmonella typhimurium [9] = assay: Antibacterial activity against Salmonella enterica subsp. enterica serovar Typhimurium BN10055 containing deltaacrB mutant assessed as inhibition of bacterial growth incubated for 18 hrs; type: organism-based; method in brief: as §2
Salmonella typhimurium [10] = assay: Potentiation of chloramphenicol-induced antibacterial activity against Salmonella enterica subsp. enterica serovar Typhimurium BN10055 assessed as ratio of the chloramphenicol alone MIC to […] in presence of MIC/4 level of compound incubated for 18 hrs; type: functional; method in brief: as §1
Klebsiella aerogenes [11] = assay: Potentiation of nalidixic acid-induced antibacterial activity against Enterobacter aerogenes Ea289 assessed as ratio of the nalidixic acid alone MIC to nalidixic acid MIC in presence of MIC/4 level of compound incubated for 18 hrs
[12] = Toxicity index, ratio of IC50 for toxicity in CHO cells to concentration of test compound causing at least 8 times decrease of MIC of almost 3 antibiotics (chloramphenicol/nalidixic acid/doxycycline/erythromycin ) against Enterobacter aerogenes Ea289; type: cell-based; details: hamster, pooled result: one value given for 2 cell lines, strains, targets or settings
Klebsiella aerogenes [13] = assay: Potentiation of chloramphenicol-induced antibacterial activity against Enterobacter aerogenes Ea289 assessed as efficiency index by measuring sum of gain factor for each test compound reported for chloramphenicol/nalidixic acid/doxycycline/erythromycin and divided by concentration of test compound; type: functional; details: pooled result: one value given for 2 cell lines, strains, targets or settings
Method in brief: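 Gain factors (antibiotic MIC alone / MIC with compound at MIC/4; broth dilution, 18 h, 37°C) for erythromycin, doxycycline, nalidixic acid and chloramphenicol are summed, then divided by the compound concentration used in the assay.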

Salmonella typhimurium [14] = assay: Antibacterial activity against Salmonella enterica subsp. enterica serovar Typhimurium BN10055 assessed as inhibition of bacterial growth incubated for 18 hrs; type: organism-based; method in brief: as §2
Klebsiella aerogenes [15] = assay: Antibacterial activity against Enterobacter aerogenes Ea289 assessed as inhibition of bacterial growth incubated for 18 hrs; type: organism-based; method in brief: as §2
Klebsiella aerogenes [16] = assay: Inhibition of AcrAB-TolC in Enterobacter aerogenes Ea289 assessed as retention of 1,2'diNA dye within bacterial membranes at 100 uM relative to control; set-up: scale not given: the % may be the effect or the level left
Method in brief: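 Stationary-phase cells at OD600 0.25 in potassium phosphate buffer pH 7.0 with CCCP 5 µM, loaded overnight with 1,2'-diNA 32 µM at 37°C, washed, compound added at 100 µM. Glucose 50 mM added at 300 s to energize efflux. Fluorescence (ex 370/em 420 nm) read every 30 s at 37°C; PAβN 100 µM as reference.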

[17] = Toxicity in BALB/cByJ mouse assessed as induction of toxic signs at 50 uM, ip measured after 48 hrs; type: organism-based; details: in vivo
Klebsiella aerogenes [18] = assay: Induction of outer cell membrane permeabilization in Enterobacter aerogenes Ea289 assessed as induction of H33342 dye penetration at 100 uM; type: organism-based
Klebsiella aerogenes [19] = assay: Induction of outer cell membrane permeabilization in Enterobacter aerogenes Ea289 assessed as induction of nitrocefin hydrolysis at 100 uM measured during initial 200 secs; type: organism-based
Method in brief: (§3)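 Cells at OD600 0.25 in phosphate buffer (20 mM K2HPO4, 1 mM MgCl2, pH 7.0) with 5 μM CCCP, mixed with nitrocefin 50 μg/mL, then compound at 100 μM. Periplasmic β-lactamase hydrolysis followed by absorbance at 490 nm every 30 s at 37°C.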

Klebsiella aerogenes [20] = assay: Induction of cell transmembrane potential disruption in Enterobacter aerogenes Ea289 assessed as membrane potential by measuring fluorescence level at 100 uM by [DiSC3(5)] based assay (reference value: 0.2%)
[21] = Toxicity in BALB/cByJ mouse assessed as effect on mouse survival at 50 uM, ip measured after 48 hrs; type: organism-based; details: in vivo
Klebsiella aerogenes [22] = assay: Induction of outer cell membrane permeabilization in Enterobacter aerogenes Ea289 assessed as induction of nitrocefin hydrolysis at 100 uM incubated for 15 mins; type: organism-based; method in brief: as §3
Salmonella typhimurium [23] = assay: Potentiation of doxycycline-induced antibacterial activity against Salmonella typhimurium assessed as mouse survival rate at 0.5 mg/kg, ip co-treated with 64 mg/kg for doxycycline (reference value: 0%); type: functional, Salmonella enterica subsp. enterica serovar Typhimurium
Method in brief: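 Female BALB/cByJ mice, 5-6 weeks, anaesthetized with sevoflurane, infected ip with 200 µL of S. Typhimurium at 10² CFU/mL. Daily dosing with saline, doxycycline 64 mg/kg alone, or doxycycline 64 mg/kg plus 0.5 mg/kg compound. Mice weighed daily; sacrificed at day 1 (n=3), 3 (n=3) or 7 (n=6).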

Compound	Ratio (Salmonella typhimurium [1])	Ratio (Salmonella typhimurium [2])	Ratio (Klebsiella aerogenes [3])	Ratio (Klebsiella aerogenes [4])	Ratio (Salmonella typhimurium [5])	Ratio (Klebsiella aerogenes [6])	MIC (Klebsiella aerogenes [7])	IC50 at 24 h [8]	Ratio (Salmonella typhimurium [10])	Ratio (Klebsiella aerogenes [11])	selectivity ratio [12]	Activity_index (Klebsiella aerogenes [13])	MIC (Salmonella typhimurium [14])	MIC (Klebsiella aerogenes [15])	other results
CC(C)=CCC/C(C)=C\CCC(C)=CCNCCCCCCCCCCCCN	8	8	2	2	2	1	7.8 µM (≈ 3.16 µg/mL)	25.3 µM	4	1					MIC (Salmonella typhimurium [9]): 3.9 µM (≈ 1.58 µg/mL)
CC(C)=CCC/C(C)=C\CCC(C)=CCNCCNCCNCCNCCNCCN	32	16	4	16	2	4	7.8 µM (≈ 3.41 µg/mL)	41.7 µM	8	8	10.7	2.88			
CC(C)=CCCC(C)=CCNCCNCCNCCNCCNCCN	16	4	8	2		1		> 150 µM	8	4	0.06	0	> 500 µM	> 500 µM	
CC(C)=CCCC(C)=CCNCCNCCNCCN	16		8					> 150 µM	4	2	0.06	0	> 500 µM	> 500 µM	
CC(C)=CCCC(C)=CCNCCCN(CCCN)CCCN	128	16	8	32	4	16		127 µM	16	8	16.2	3.65			Activity (Klebsiella aerogenes [16]): 68%; Activity [17]: Non-Toxic; Activity (Klebsiella aerogenes [18]): Active; Activity (Klebsiella aerogenes [19]): inactive; Activity (Klebsiella aerogenes [20]): 1%; Activity [21]: Non-Toxic; Activity (Klebsiella aerogenes [22]): Active; Survival (Salmonella typhimurium [23]): 43%
